The source of these data is ChEMBL document CHEMBL1127054, “3-Aryl-2-(3'-substituted-1',2',4'-oxadiazol-5'-yl)tropane analogues of cocaine: affinities at the cocaine binding site at the dopamine, serotonin, and norepinephrine transporters” (J Med Chem, 1993).

In assay [1] the target is Sodium-dependent dopamine transporter (Rattus norvegicus, UniProt P23977). Kind of assay: Binding affinity towards Dopamine transporter by displacement of [3H]WIN-35428 radioligand from rat brain. For orientation: Displacement assays read how much labelled ligand stays bound in the presence of the test substance.
The target of assay [2] is Norepinephrine transporter (Rattus norvegicus, UniProt Q9WTR4). Briefly: Binding affinity towards norepinephrine transporter by displacement of [3H]nisoxetine radioligand from rat brain.
The target of assay [3] is Sodium-dependent serotonin transporter (Rattus norvegicus, UniProt P31652). Briefly: Binding affinity towards serotonin transporter by displacement of [3H]- paroxetine radioligand from rat brain. A digest of the protocol: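 Midbrain tissue (1.5 mg original wet weight) with 0.2 nM [3H]paroxetine in 50 mM Tris, 120 mM NaCl, 5 mM KCl, pH 7.4, for 90 min at room temperature; nonspecific binding defined with 1 μM citalopram. Terminated by filtration through polyethylenimine-soaked GF/B filters with ice-cold buffer washes. Mean ± SE of four triplicate experiments.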

The target of assay [4] is Monoamine transporters; Norepininephrine & dopamine (Rattus norvegicus) (UniProt P23977+Q9WTR4). Briefly: Ratio between norepinephrine and Dopamine transporter. Format: protein assay.
Assay [5] addresses Monoamine transporters; serotonin & dopamine (Rattus norvegicus) (UniProt P31652+P23977). Kind of assay: Ratio between serotonin transporter and Dopamine transporter. Format: protein assay.

Monoamine transporters; serotonin & dopamine (Rattus norvegicus), sequence (P23977 whole entry, looked up): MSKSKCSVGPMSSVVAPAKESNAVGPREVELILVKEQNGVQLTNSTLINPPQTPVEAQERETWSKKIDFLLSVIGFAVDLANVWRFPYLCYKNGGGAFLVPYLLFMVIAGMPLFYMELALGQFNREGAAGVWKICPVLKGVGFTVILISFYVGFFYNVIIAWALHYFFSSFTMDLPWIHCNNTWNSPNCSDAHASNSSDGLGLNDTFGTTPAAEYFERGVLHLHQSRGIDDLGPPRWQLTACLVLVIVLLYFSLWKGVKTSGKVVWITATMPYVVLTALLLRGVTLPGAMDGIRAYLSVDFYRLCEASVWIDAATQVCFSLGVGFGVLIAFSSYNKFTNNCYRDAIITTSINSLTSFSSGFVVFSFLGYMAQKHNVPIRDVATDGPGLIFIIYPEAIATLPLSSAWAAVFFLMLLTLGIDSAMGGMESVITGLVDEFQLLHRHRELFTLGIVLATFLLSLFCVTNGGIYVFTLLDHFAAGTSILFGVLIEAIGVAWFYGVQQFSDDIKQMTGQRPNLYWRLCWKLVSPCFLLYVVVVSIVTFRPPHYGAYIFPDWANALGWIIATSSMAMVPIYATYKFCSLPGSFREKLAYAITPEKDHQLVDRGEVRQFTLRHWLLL
Monoamine transporters; serotonin & dopamine (Rattus norvegicus), sequence (P31652 whole entry, looked up): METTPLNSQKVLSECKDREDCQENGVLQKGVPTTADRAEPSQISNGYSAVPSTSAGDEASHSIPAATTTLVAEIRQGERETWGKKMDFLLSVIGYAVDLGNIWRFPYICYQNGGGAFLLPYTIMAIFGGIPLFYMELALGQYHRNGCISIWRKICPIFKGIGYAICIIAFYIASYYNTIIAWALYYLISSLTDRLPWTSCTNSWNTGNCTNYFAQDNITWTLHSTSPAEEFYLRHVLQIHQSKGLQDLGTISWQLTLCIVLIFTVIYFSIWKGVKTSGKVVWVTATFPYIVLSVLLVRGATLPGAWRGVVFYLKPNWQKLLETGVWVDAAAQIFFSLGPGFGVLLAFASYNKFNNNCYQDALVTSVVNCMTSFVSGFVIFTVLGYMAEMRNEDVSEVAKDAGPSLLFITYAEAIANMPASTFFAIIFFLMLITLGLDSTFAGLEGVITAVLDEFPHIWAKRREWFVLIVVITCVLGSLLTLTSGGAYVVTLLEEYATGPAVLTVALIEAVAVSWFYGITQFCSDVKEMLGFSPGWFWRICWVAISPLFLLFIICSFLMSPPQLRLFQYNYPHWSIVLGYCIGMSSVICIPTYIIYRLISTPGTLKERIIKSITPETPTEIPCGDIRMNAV
Sodium-dependent dopamine transporter, sequence (P23977 whole entry): as the sequence (P23977 whole entry, looked up) above
Sodium-dependent serotonin transporter, sequence (P31652 whole entry): as the sequence (P31652 whole entry, looked up) above
Norepinephrine transporter, sequence (Q9WTR4 whole entry): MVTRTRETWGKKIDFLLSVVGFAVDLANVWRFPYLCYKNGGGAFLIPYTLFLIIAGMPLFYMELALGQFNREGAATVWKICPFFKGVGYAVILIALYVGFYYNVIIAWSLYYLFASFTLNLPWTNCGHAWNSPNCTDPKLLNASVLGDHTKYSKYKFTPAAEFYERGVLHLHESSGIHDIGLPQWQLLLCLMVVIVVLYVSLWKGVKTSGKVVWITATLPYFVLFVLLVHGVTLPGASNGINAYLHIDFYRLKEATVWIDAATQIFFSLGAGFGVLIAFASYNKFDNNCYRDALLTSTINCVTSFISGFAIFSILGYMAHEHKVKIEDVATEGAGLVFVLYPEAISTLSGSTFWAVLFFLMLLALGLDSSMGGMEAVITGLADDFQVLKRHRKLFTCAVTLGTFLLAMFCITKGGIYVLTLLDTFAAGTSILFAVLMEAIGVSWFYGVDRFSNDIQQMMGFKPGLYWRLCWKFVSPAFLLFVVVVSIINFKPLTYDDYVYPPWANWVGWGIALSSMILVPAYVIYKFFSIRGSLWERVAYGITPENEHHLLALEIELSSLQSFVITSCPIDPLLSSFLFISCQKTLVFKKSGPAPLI

Consider `Cc1ccc([C@H]2C[C@H]3CCC(C2C(=O)Oc2ccccc2)N3C)cc1` (some centres undefined), for which the IC50 (as a rule, the concentration at which inhibition is half-maximal) amounted to 3.27 nM in assay [1], 5830 nM in assay [2] and 24500 nM in assay [3]. In addition, in assay [4], the Ratio was determined as 1780.
Turning to `COC(=O)[C@@H]1C2CC[C@H](C[C@@H]1c1ccccc1)N2C`, the IC50 in assay [2] was 920 nM.
As to `Cc1noc(C2C3CC[C@H](C[C@@H]2c2ccccc2)N3C)n1` (stereo in doubt; 5a) [listing 1 of 2 here], the IC50 is 100 nM in assay [1], 7880 nM in assay [2] and 3830 nM in assay [3].
For the compound `Cc1noc(C2C3CC[C@H](C[C@@H]2c2ccccc2)N3C)n1` (stereo in doubt; 6) [listing 1 of 2 here], the figures for the IC50 in assay [1], in assay [2] and in assay [3] were 1030 nM, 71000 nM and 33100 nM, respectively.
In the same order, the values of `Cc1noc(C2C3CC[C@H](C[C@@H]2c2ccccc2)N3C)n1` (stereo in doubt; 8) [listing 1 of 2 here] are 167 nM, 6990 nM and 40600 nM.
Turning to `CC(C)c1noc(C2C3CC[C@H](C[C@@H]2c2ccc(Cl)cc2)N3C)n1` (some centres undefined), the IC50 came out at 6 nM in assay [1], 135 nM in assay [2] and 3460 nM in assay [3]. Besides, the Ratio turned out to be 577 in assay [5] and 23 in assay [4].
`CN1C2CCC1C(C(=O)Oc1ccccc1)C(c1ccc(Cl)cc1)C2` (centres undefined): the IC50 in assay [1] came out at 1.99 nM; in assay [2], 2960 nM. Also, the Ratio in assay [4] turned out to be 1490.
Regarding `CC(C)OC(=O)C1C2CC[C@H](C[C@@H]1c1ccc(Cl)cc1)N2C` (some centres undefined), the IC50 in assay [1] turned out to be 1.41 nM; in assay [2], 778 nM; in assay [3], 1400 nM. For the same compound, the Ratio in assay [4] amounted to 551.
Regarding `CN1C2CC[C@@H]1C[C@H](c1ccc(Cl)cc1)C2c1nc(-c2ccc(Br)cc2)no1` (some centres undefined), the half-inhibitory concentration (IC50) in assay [1] came to 3.44 nM; in assay [2], 1830 nM; in assay [3], 106 nM. The Ratio in assay [5] amounted to 31; in assay [4], 532.
For `Cc1noc(C2C3CC[C@H](C[C@@H]2c2ccccc2)N3C)n1` (stereo in doubt; 8) [listing 2 of 2 here], the figures for the Ratio in assay [5] and in assay [4] were 243 and 42, respectively.
In the same order, the values of `Cc1noc(C2C3CC[C@H](C[C@@H]2c2ccccc2)N3C)n1` (stereo in doubt; 7) [listing 1 of 2 here] are 144 and 176.
With `Cc1noc(C2C3CC[C@H](C[C@@H]2c2ccc(Cl)cc2)N3C)n1` (some centres undefined), the IC50 was determined as 363 nM in assay [2] and 2580 nM in assay [3].
For the compound `CN1C2CC[C@@H]1C[C@H](c1ccc(Cl)cc1)C2c1nc(-c2ccccc2)no1` (some centres undefined), the values for the IC50 in assay [1], in assay [2] and in assay [3] were 1.62 nM, 245 nM and 195 nM, respectively. Also, the Ratio in assay [5] was found to be 120; in assay [4], 151.
Taken in the same sequence, the figures for `COc1ccc(-c2noc(C3C4CC[C@H](C[C@@H]3c3ccc(Cl)cc3)N4C)n2)cc1` (some centres undefined) were 1.81 nM, 835 nM, 337 nM, 186 and 461.
Regarding `Cc1noc(C2C3CC[C@H](C[C@@H]2c2ccccc2)N3C)n1` (stereo in doubt; 6) [listing 2 of 2 here], the Ratio in assay [5] was 32; in assay [4], 69.
Taken in the same sequence, the figures for `Cc1noc(C2C3CC[C@H](C[C@@H]2c2ccccc2)N3C)n1` (stereo in doubt; 5a) [listing 2 of 2 here] were 38 and 79.
Consider `Cc1ccc([C@H]2C[C@H]3CCC(C2c2nc(-c4ccccc4)no2)N3C)cc1` (some centres undefined), for which the IC50 amounted to 2.33 nM in assay [1], 60 nM in assay [2] and 1070 nM in assay [3]. The Ratio in assay [5] was 459; in assay [4], 26.
With `Cc1noc(C2C3CC[C@H](C[C@@H]2c2ccccc2)N3C)n1` (stereo in doubt; 7) [listing 2 of 2 here], the half-inhibitory concentration (IC50) in assay [1] came to 204 nM; in assay [2] it was 35800 nM; in assay [3], 29400 nM.
As to `CN1C2CC[C@@H]1C[C@H](c1ccc(Cl)cc1)C2c1nc(-c2ccc(Cl)cc2)no1` (some centres undefined), the IC50 came out at 4.06 nM in assay [1], 4070 nM in assay [2] and 404 nM in assay [3]. Also, the results for the Ratio in assay [5] and in assay [4] were 100 and 1000, respectively.
